Article PMC8561236 (Cell Reports Medicine, 2021)
Values belong to the compound of their own block, whether it stands above or below them.

What was measured:
[1] = system: FRβ; settings: cited from earlier work
[2] = Pharmacokinetic study in dogs; format: in vivo, beagle dogs; settings: dog
[3] = Pharmacokinetic study in rats; format: in vivo, Lewis rats; settings: rat, EC2319 subcutaneous 500 nmol/kg; analyte = label
[4] = system: Ly6Chigh monocytes in EAU mice; assay: Experimental autoimmune uveitis; set-up: species or system B10.RIII mice; settings: mouse, in vivo, 200 mg/kg
[5] = system: RAW264.7 cells; settings: same experimental condition; cited from earlier work
[6] = system: CD172+ CD43− monocytes in anti-GBM rats; assay: Anti-GBM induced glomerulonephritis, blood monocyte analysis; format: in vivo, Wistar Kyoto rats; settings: oral, 4.56 μmol/kg on day 0 or 575 nmol/kg on days 0 and 3, day 6 whole blood
Summary of the method: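 Male WKY rats on folate-deficient diet for 10 days, then IV anti-GBM serum (25 μL/100 g); diet continued. Dosing at 8 h (day 0) and day 3, ± 300-fold molar excess FA competitor; n = 3. Blood in 5 mM K2EDTA, analysed next day: RBC lysis of 100 μL blood, flow staining. CD172+CD43− monocytes expressed as percentage of total leukocytes.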

difference in AUClast between EC2319-derived AMT and the AMT adduct [2]: 3- to 7 fold
share of total AUClast ([2]; both dosing routes (intravenous 1 mg/kg, subcutaneous 2.43 mg/kg), analyte = label): 1.37%–2.99%
AUClast (% Total) [3]: 9.17%
SMILES: Nc1nc(N)c2nc(CNc3ccc(C(=O)N[C@@H](CCC(=O)O)C(=O)O)cc3)cnc2n1 [AMT, Aminopterin]
binding affinity toward FRβ [1]: negligible

SMILES: CNC(=O)c1cc(Oc2ccc3nc(N[C@@H]4CCCC[C@H]4O)sc3c2)ccn1 [BLZ945]
effect on classical (R1, Ly6Chigh CD43+) monocytes [4]: reduced significantly to background levels

SMILES: Nc1nc(=O)c2nc(CNc3ccc(C(=O)N[C@@H](CCC(=O)O)C(=O)O)cc3)cnc2[nH]1 [FA, Folic acid]
biological effect of FA alone [5]: did not show an immediate biological effect

SMILES: CN(Cc1cnc2nc(N)nc(N)c2n1)c1ccc(C(=O)N[C@@H](CCC(=O)O)C(=O)O)cc1 [MTX, Methotrexate]
effect on CD172+ CD43− monocytes [6]: ineffective
